# Screening data as filed in PubChem BioAssay.
# PostGolgi yeast: phenotypic screen on post-Golgi transport, primary screen; 98,000 compounds, 0.9% hits; post-Golgi transport phenotypic cell assay; inhibition, % at 10 µM;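 also: yeast cells grown in 1536-well plates; yeast grown about 18 h at 30C before absorbance read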
# Ecoli tolC: growth inhibitors of E. coli tolC mutant, primary screen, strain BW25113 ΔtolC::kan, 384-well; 65,000 compounds, 2.2% hits; OD615; growth inhibition, % at 10 µM (by protocol);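 active = growth inhibition at or above a cutoff equal to the mean over every tested compound plus 3 SD, cut at about 60% in these data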;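 also: growth measured after 20 h incubation at 37 °C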
#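 System: E. coli ΔtolC::kan strain BW25113; Buffer or medium: LB broth supplemented with 50 µg/mL kanamycin; Compound: 10 µM final, single dose; Incubation: bacterial growth with compound for 20 h at 37 °C; Signal: A615 absorbance measurement; Evaluation: growth inhibition in percent.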
# PostGolgi ctrl: growth inhibition of yeast control strain, primary screen, counter-screen for post-Golgi transport modulator project; AID 738, 2007; efflux-deficient yeast background strain, growth absorbance A615, 16 h; 98,000 compounds, 5% hits; inhibition, % at 10 µM
# Candida biofilm: clotrimazole potentiators killing Candida biofilms, primary screen, with clotrimazole, Alamar Blue | C. albicans biofilm + clotrimazole | inhibition, % at 6 µM | 85,000 compounds, 0.14% hits | AID 834, 2007;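 active = inhibition above 20%; inactive = inhibition below 20%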;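 also: preformed 24 hr biofilms exposed to compound for 48 hr; 0% = biofilm without compound and 100% = blank killed by clotrimazole plus chlorhexidine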
# Ecoli WT expand: growth inhibitors of wild-type E. coli, primary screen, strain BW25113, expanded library, OD600; growth inhibition, % at 100 µM; OD600 absorbance; 98,000 compounds, 0.15% hits;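 active = growth inhibition above about 50% at one test dose, limit read from the data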;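 also: growth measured after 20 h incubation at 37 °C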
# Pyk2 oligo antag: antagonists of Pyk2 self-association, primary screen, Q293 cells, FERM NanoBiT luminescence, HTS | stronger effect = lower value | AID 1347419, 2020 | z-score (the deposit names both 25 µM and 10 µM) | 99,000 compounds, 0.83% hits;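 active = Z-score of -3 or lower, scaled per plate to the spread of control and sample wells; inactive = z-score above -3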;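 also: negative z-score means lost luminescence so less FERM oligomerization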
# Target sequence (Q14289 whole entry, looked up): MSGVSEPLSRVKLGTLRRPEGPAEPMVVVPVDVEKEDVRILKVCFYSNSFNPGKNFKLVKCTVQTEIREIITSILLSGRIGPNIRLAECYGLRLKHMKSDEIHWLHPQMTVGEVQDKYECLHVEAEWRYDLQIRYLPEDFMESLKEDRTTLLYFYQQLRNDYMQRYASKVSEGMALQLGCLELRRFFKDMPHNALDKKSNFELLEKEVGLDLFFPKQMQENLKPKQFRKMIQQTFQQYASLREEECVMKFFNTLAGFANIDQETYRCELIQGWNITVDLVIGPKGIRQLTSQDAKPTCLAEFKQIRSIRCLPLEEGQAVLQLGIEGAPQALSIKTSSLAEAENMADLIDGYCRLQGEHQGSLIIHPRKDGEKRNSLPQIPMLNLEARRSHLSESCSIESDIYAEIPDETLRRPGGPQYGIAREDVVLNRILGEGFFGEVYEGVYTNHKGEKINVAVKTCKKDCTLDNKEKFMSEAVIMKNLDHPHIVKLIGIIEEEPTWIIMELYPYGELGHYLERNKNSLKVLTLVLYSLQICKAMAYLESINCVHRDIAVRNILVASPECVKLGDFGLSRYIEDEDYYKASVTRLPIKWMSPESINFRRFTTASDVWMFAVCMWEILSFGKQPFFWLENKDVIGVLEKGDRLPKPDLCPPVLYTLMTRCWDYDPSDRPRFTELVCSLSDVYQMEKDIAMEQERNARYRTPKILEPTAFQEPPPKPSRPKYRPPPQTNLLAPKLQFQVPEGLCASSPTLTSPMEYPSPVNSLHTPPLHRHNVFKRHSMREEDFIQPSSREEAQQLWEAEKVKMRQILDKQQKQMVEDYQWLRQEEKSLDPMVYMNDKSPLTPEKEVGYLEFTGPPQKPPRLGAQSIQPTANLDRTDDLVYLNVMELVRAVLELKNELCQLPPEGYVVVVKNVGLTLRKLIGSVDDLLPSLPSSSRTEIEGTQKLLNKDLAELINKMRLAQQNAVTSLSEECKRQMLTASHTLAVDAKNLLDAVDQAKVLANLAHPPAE
# Active calls of the source: *; nt = no result shown. The list is not random: actives were taken first. Their share in the collection is about 6.5%. Rule as the data show it, unless noted: active = inhibition above about 30%; inactive = the rest.
SMILES,PostGolgi yeast,Ecoli tolC,PostGolgi ctrl,Candida biofilm,Ecoli WT expand,Pyk2 oligo antag
CCN1C(=O)C2(C(C#N)=C(N)Oc3n[nH]c(-c4ccc(Cl)cc4)c32)c2ccccc21 (stereo not drawn),-0.5,nt,7.0,14.2,-2.0,-3.05*
COc1ccccc1N1CCN(C(=O)c2sc3nc(-c4ccc(F)cc4)cn3c2C)CC1,-9.1,5.0,45.3*,0.7,-6.0,nt
CCOC(=O)c1cc(NC(=O)Nc2ccccc2OC)c(C)nc1C,-2.1,nt,4.8,4.4,-15.0,-2.32
CCC(=O)c1c[nH]c(C(=O)NCCCn2ccnc2)c1,6.5,nt,-0.3,nt,-2.0,0.38
Cc1nn(C(C)(C)C)c(OC(=O)c2ccc(Br)o2)c1Sc1ccccc1,-4.1,nt,14.1,2.5,-13.0,-0.31
Cc1nn(Cc2ccc(C(=O)Nc3nccs3)cc2)c(C)c1Cl,17.0,20.3,-3.6,6.7,-2.0,-1.18
CC1CCc2c(sc(NC(=O)c3ccc(Cn4cc([N+](=O)[O-])cn4)o3)c2C#N)C1 (stereo not drawn),-6.2,nt,37.8*,0.4,-3.0,-0.58
Cc1cccc(N=C2N=C(N)c3ccccc32)c1,-18.6,nt,33.1*,5.7,6.0,0.19
Cn1c(=O)c2c(ncn2CC(=O)Nc2cc(Cl)c(Cl)cc2Cl)n(C)c1=O,nt,19.2,nt,2.0,nt,nt
O=C(c1cc2c(s1)CCCC2)N1CCN(Cc2ccc3c(c2)OCO3)CC1,36.3*,50.8,27.3,8.8,2.0,-0.73
CC1Cc2cc(/C(O)=C3/C(=O)C(=O)N(CC4CCCO4)C3c3ccco3)ccc2O1 (stereo not drawn),-9.7,-6.1,15.2,8.4,3.0,0.4
COc1ccc(CCNC(=O)C2CC(c3ccccc3[N+](=O)[O-])=NO2)cc1 (stereo not drawn),-8.9,nt,15.7,nt,3.0,nt
S=c1[nH]nc(-c2ccco2)n1/N=C/c1ccc(Cl)cc1Cl,-5.7,nt,38.8*,nt,-3.0,-0.32
COCCNC(=O)/C(C#N)=C/c1c(N2CC(C)OC(C)C2)nc2ccccn2c1=O (stereo not drawn),nt,nt,nt,nt,nt,0.4
CCCC(c1nnnn1CC1CCCO1)N1CCN(c2nc3ccccc3s2)CC1 (stereo not drawn),nt,nt,nt,-2.5,nt,-2.41
Cc1ccc(SC/C(O)=C(\C#N)c2nc3ccccc3n2C)cc1,-1.9,3.2,37.1*,1.4,0.0,-0.81
CCN(CC)S(=O)(=O)c1ccc(C(=O)NCCCN=C2NS(=O)(=O)c3ccccc32)cc1,nt,nt,nt,-2.1,nt,-0.14
O=C(c1cccc(-c2nnc(-c3ccccc3)o2)c1)N1CCCCC1,6.6,22.5,31.2*,4.8,-4.0,0.1
Cc1ccc(Cn2c(=N)n(CC(O)COc3ccccc3)c3ccccc32)cc1 (stereo not drawn),-0.2,nt,-5.4,5.2,24.0,0.39
CC1N=C2c3ccccc3N=C(SCc3cc(=O)n4ccccc4n3)N2C1=O (stereo not drawn),nt,-3.6,nt,0.0,nt,nt
CCNc1nc(NCC)nc(N(C)N)n1,-11.9,nt,-12.8,nt,2.0,-0.92
CCn1c(=O)c(C(=O)Nn2c(C)nc3ccccc3c2=O)c(O)c2ccccc21,5.6,90.9*,21.4,-2.5,3.0,-1.25
COc1cccc(C2N(c3cccc(Cl)c3)C(=O)C3CCCN32)c1 (stereo not drawn),-1.5,-13.4,1.6,-6.0,12.0,nt
O=C(Nc1ccc2c(c1)C(=O)N(CC1CCCO1)C2=O)c1cccc(Br)c1 (stereo not drawn),-0.5,nt,14.8,6.0,-1.0,-3.15*
O=C(O)CCCC(=O)Nc1cccc(-c2nc3ccccc3[nH]2)c1,1.6,-6.2,30.6*,-1.1,1.0,0.79
SMILES,PostGolgi yeast,Ecoli tolC,PostGolgi ctrl,Candida biofilm,Ecoli WT expand,Pyk2 oligo antag
COc1ccc(C(=O)NNC(=S)NC(=O)c2ccco2)cc1,11.6,nt,13.1,nt,80.0*,2.41
CCOC(=O)c1c(NC(=O)OC)sc2c1CCC2,-5.8,1.5,3.9,9.3,6.0,0.19
Cc1cc(N2CCN(C(=O)c3ccco3)CC2)n2nc(C)c(-c3ccccc3)c2n1,30.9*,5.5,97.9*,9.9,-2.0,0.39
CCOc1cc(/C=N/n2cnnc2)ccc1OC(=O)c1cccc([N+](=O)[O-])c1,2.6,nt,36.4*,nt,-2.0,0.94
CCC1CCCCN1C(=O)c1cc(-c2ccc(Cl)c(Cl)c2)on1 (stereo not drawn),-2.7,100.0*,28.2,0.6,-9.0,-0.69
COc1ccc(-c2cc(-c3ccc(OC)c(OC)c3)n[nH]2)c(O)c1,-12.0,nt,4.4,9.5,11.0,-1.59
CC1CCCCC1NC(=O)c1ccc2c(c1)[nH]c(=O)n2C1CCCC1 (stereo not drawn),-12.6,35.0,7.0,8.8,-9.0,0.02
Cc1ccc(C)c2[nH]c(=O)c(CN(Cc3ccco3)C(=O)Nc3ccccc3)cc12,-6.0,18.4,41.8*,2.8,-9.0,-0.51
COC(=O)C1=C(N)Oc2cc(C)n(Cc3ccccc3)c(=O)c2C1c1ccccc1 (stereo not drawn),-2.3,nt,24.2,8.7,-11.0,-3.05*
COC(=O)c1ccc(-c2ccco2)n1Cc1cccc(C)c1,-5.1,nt,8.1,7.0,5.0,0.24
CC(=O)Nc1ccc(NC(=O)CN(C)CCC#N)cc1,3.4,-19.4,6.0,3.5,10.0,-0.16
CN(C)S(=O)(=O)c1ccc(C(=O)OCn2nnc3ccccc3c2=O)cc1,58.0*,nt,28.4,-0.1,3.0,nt
N#Cc1c(NC(=O)c2ccc(Cn3cc(Br)cn3)o2)sc2c1CCCCC2,2.0,nt,35.0*,3.7,-18.0,-0.13
CN(C)CCCN1C(=O)C(=O)/C(=C(/O)c2ccc3c(c2)OCCO3)C1c1ccccn1 (stereo not drawn),nt,-5.0,nt,nt,nt,nt
CCOc1ccc(NC(=O)CCN2CCN(c3ccccc3)CC2)cc1,7.0,-6.2,1.4,1.7,1.0,-0.14
CC(=O)N1CCN(Cc2nc3cc(NC(=O)c4ccccc4)ccc3n2C)CC1,-10.0,nt,5.2,9.7,3.0,1.79
N#Cc1cc2c(nc1SCC(O)CS(=O)(=O)Cc1ccc(Cl)cc1)CCCC2 (stereo not drawn),-3.3,nt,36.0*,-1.1,-14.0,-2.17
O=C(Cc1ccc(Cl)cc1)Nc1ccc(N2CCN(C(=O)c3ccco3)CC2)cc1,-3.7,9.4,43.3*,4.9,2.0,0.14
COC(=O)c1ccccc1CON1C(=O)C(C)(C)N(OCc2ccccc2C(=O)OC)C(=O)C1(C)C,1.2,nt,3.2,1.5,0.0,-2.13
Cc1nn(-c2ccccc2)c(Cl)c1C(=O)OC(C)C(=O)NC(=O)NC1CCCCC1 (stereo not drawn),4.6,nt,21.2,1.9,-9.0,-4.2*
c1ccc(CNc2nc3ccccc3n3cnnc23)cc1,-16.3,nt,13.5,7.2,-4.0,nt
Cc1cc(SCC(=O)N2CCC(c3noc4ccc(F)cc34)CC2)nc2ccccc12,9.6,34.5,34.0*,4.8,-15.0,-0.89
COCCCNC(=O)C1C2C=CC3(CN(Cc4ccc(C)cc4)C(=O)C13)O2 (stereo not drawn),-7.0,-11.1,33.0*,11.7,3.0,-0.61
COC(=O)C1=C(N)Oc2cc(C)n(C)c(=O)c2C1c1ccc(Cl)cc1 (stereo not drawn),19.1,-14.7,3.1,8.9,6.0,-2.02
CC1(c2ccccc2)CC(C)(C)N(C(=O)C2CCCO2)c2ccccc21 (stereo not drawn),-4.0,nt,65.9*,2.9,-14.0,-0.34
CC(=O)N(/N=C1\Sc2ccccc2C1=O)c1ccc(C)cc1C,-6.7,nt,48.4*,7.4,-4.0,0.47
